Reference: ChEMBL document CHEMBL2331506, “Design, synthesis, antiviral and cytostatic evaluation of novel isoxazolidine nucleotide analogues with a carbamoyl linker” (Bioorg Med Chem, 2013)
Active and inactive are the calls of the source. The rule behind the calls is not given here.

What was measured:
[1] = system: Feline coronavirus; assay: Antiviral activity against Feline coronavirus infected in cat CRFK cells assessed as reduction of virus-induced cytopathogenicity at 250 uM; format: functional, organism-based
[2] = system: Human alphaherpesvirus 1; assay: Antiviral activity against thymidine kinase-deficient, ACV-resistant Herpes simplex virus 1 KOS infected in human HEL cells assessed as reduction of virus-induced cytopathogenicity at 250 uM; format: functional, organism-based
Method in brief: (§1)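 Confluent cell monolayers were infected with 100 CCID50 of virus while exposed to varying compound concentrations. Cytopathicity was scored once it was complete in untreated infected controls. EC50 was taken as the concentration that reduced virus-induced cytopathogenicity by 50%.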

[3] = system: Influenza B virus; assay: Antiviral activity against Influenza B virus infected in dog MDCK cells assessed as reduction of virus-induced cytopathogenicity at 250 uM; format: functional, organism-based; method in brief: as §1
[4] = system: Influenza A virus; assay: Antiviral activity against Influenza A virus H3N2 infected in dog MDCK cells assessed as reduction of virus-induced cytopathogenicity at 250 uM; format: functional, organism-based; method in brief: as §1
[5] = system: Vero; assay: Cytotoxicity against african green monkey Vero cells assessed as alteration of cell morphology up to 100 uM by microscopic analysis; format: cell-based; conditions: chlorocebus sabaeus
Method in brief: (§2)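 Uninfected host-cell cultures were exposed to compound and examined by microscopy. Cytotoxicity was expressed as the minimum cytotoxic concentration (MCC) causing a microscopically detectable alteration of normal cell morphology.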

[6] = system: L1210; assay: Cytostatic activity against mouse L1210 cells assessed as inhibition of cell proliferation after 48 hrs by Coulter counter analysis; format: functional, cell-based; conditions: L1210, 48 h
Method in brief: (§3)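 Each well received (5–7.5) × 10^4 tumor cells plus compound. L1210 cells grew 48 h and CEM and HeLa cells grew 72 h, at 37 °C in humidified CO2. Cells were then counted electronically, and IC50 was taken as the concentration inhibiting proliferation by 50%.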

[7] = system: Punta Toro virus; assay: Antiviral activity against Punta Toro virus infected in african green monkey Vero cells assessed as reduction of virus-induced cytopathogenicity at 250 uM; format: functional, organism-based
Method in brief: (§4)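 Confluent monolayers (HEL fibroblasts, Vero, or HeLa cells as listed) were infected with 100 CCID50 of virus in the presence of varying compound concentrations. Virus-induced cytopathicity or plaque formation was scored once cytopathicity was complete in untreated infected controls. EC50 was taken as the concentration reducing cytopathogenicity or plaque formation by 50%.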

[8] = system: Human immunodeficiency virus 2; assay: Antiviral activity against Human immunodeficiency virus 2 ROD infected in human CEM cells assessed as reduction of virus-induced giant cell formation at 250 uM after 4 to 5 days; format: functional, organism-based; conditions: CCRF-CEM
Method in brief: (§5)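 CEM cells at 3 × 10^5 cells/mL were infected with HIV at 100 CCID50 per mL in the presence of compound dilutions. They were held 4–5 days at 37 °C in humidified CO2. Syncytium (giant cell) formation was scored microscopically, and EC50 was taken as the concentration inhibiting giant cell formation by 50%.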

[9] = system: Respiratory syncytial virus; assay: Antiviral activity against Respiratory syncytial virus long infected in human HeLa cells assessed as reduction of virus-induced cytopathogenicity at 250 uM; format: functional, organism-based; method in brief: as §4
[10] = system: Vesicular stomatitis virus; assay: Antiviral activity against Vesicular stomatitis virus infected in human HeLa cells assessed as reduction of virus-induced cytopathogenicity at 250 uM; format: functional, organism-based; method in brief: as §1
[11] = system: MDCK; assay: Cytotoxicity against dog MDCK cells assessed as alteration of cell morphology up to 100 uM by microscopic analysis; format: cell-based, Canis lupus familiaris; method in brief: as §2
[12] = system: HeLa; assay: Cytotoxicity against human HeLa cells assessed as alteration of cell morphology up to 100 uM by microscopic analysis; format: cell-based; method in brief: as §2
[13] = system: Mammalian orthoreovirus 1; assay: Antiviral activity against Reovirus 1 infected in african green monkey Vero cells assessed as reduction of virus-induced cytopathogenicity at 250 uM; format: functional, organism-based; method in brief: as §4
[14] = system: Human respirovirus 3; assay: Antiviral activity against Parainfluenza virus 3 infected in african green monkey Vero cells assessed as reduction of virus-induced cytopathogenicity at 250 uM; format: functional, organism-based; method in brief: as §4
[15] = system: Coxsackievirus B4; assay: Antiviral activity against Coxsackievirus B4 infected in african green monkey Vero cells assessed as reduction of virus-induced cytopathogenicity at 250 uM; format: functional, organism-based; method in brief: as §4
[16] = system: Influenza A virus; assay: Antiviral activity against Influenza A virus H1N1 infected in dog MDCK cells assessed as reduction of virus-induced cytopathogenicity at 250 uM; format: functional, organism-based; method in brief: as §1
[17] = Cytotoxicity against cat CRFK cells assessed as alteration of cell morphology up to 100 uM by microscopic analysis; format: cell-based, Felis catus; method in brief: as §2
[18] = system: Human alphaherpesvirus 1; assay: Antiviral activity against Herpes simplex virus 1 KOS infected in human HEL cells assessed as reduction of virus-induced cytopathogenicity at 250 uM; format: functional, organism-based; method in brief: as §4
[19] = system: HEL; assay: Cytotoxicity against human HEL cells assessed as alteration of cell morphology up to 100 uM by microscopic analysis; format: cell-based; method in brief: as §2
[20] = system: HeLa; assay: Cytostatic activity against human HeLa cells assessed as inhibition of cell proliferation after 72 hrs by Coulter counter analysis; format: functional, cell-based; method in brief: as §3
[21] = system: Human immunodeficiency virus 1; assay: Antiviral activity against Human immunodeficiency virus 1 3B infected in human CEM cells assessed as reduction of virus-induced giant cell formation at 250 uM after 4 to 5 days; format: functional, organism-based; conditions: CCRF-CEM; method in brief: as §5
[22] = system: CCRF-CEM; assay: Cytostatic activity against human CEM cells assessed as inhibition of cell proliferation after 72 hrs by Coulter counter analysis; format: functional, cell-based; method in brief: as §3
[23] = system: Sindbis virus; assay: Antiviral activity against Sindbis virus infected in african green monkey Vero cells assessed as reduction of virus-induced cytopathogenicity at 250 uM; format: functional, organism-based; method in brief: as §4
[24] = system: Felid alphaherpesvirus 1; assay: Antiviral activity against Feline herpes virus infected in cat CRFK cells assessed as reduction of virus-induced cytopathogenicity at 250 uM; format: functional, organism-based
[25] = system: Vesicular stomatitis virus; assay: Antiviral activity against Vesicular stomatitis virus infected in human HEL cells assessed as reduction of virus-induced cytopathogenicity at 250 uM; format: functional, organism-based; method in brief: as §1
[26] = system: Human alphaherpesvirus 2; assay: Antiviral activity against Herpes simplex virus 2 G infected in human HEL cells assessed as reduction of virus-induced cytopathogenicity at 250 uM; format: functional, organism-based; conditions: strain G; method in brief: as §4

CCOP(=O)(OCC)[C@H]1C[C@H](C(=O)Nc2ccc(Br)cc2)ON1C (mixture of isomers)
inhibition [1]: inactive
inhibition [2]: inactive
inhibition [3]: inactive
inhibition [4]: inactive
Activity [5]: Non-toxic
IC50 [6]: 177 µM
inhibition [7]: inactive
inhibition [8]: inactive
inhibition [9]: inactive
inhibition [10]: inactive
Activity [11]: Non-toxic
Activity [12]: Non-toxic
inhibition [13]: inactive
inhibition [14]: inactive
inhibition [15]: inactive
inhibition [16]: inactive
Activity [17]: Non-toxic
inhibition [18]: inactive
Activity [19]: Non-toxic
IC50 [20]: ≥ 250 µM
inhibition [21]: inactive
IC50 [22]: 227 µM
inhibition [23]: inactive
inhibition [24]: inactive
inhibition [25]: inactive
inhibition [26]: inactive

CCOP(=O)(OCC)[C@@H]1C[C@H](C(=O)Nc2ccc(Cl)cc2)ON1C (mixture of isomers)
inhibition [1]: inactive
inhibition [2]: inactive
inhibition [3]: inactive
inhibition [4]: inactive
Activity [5]: Non-toxic
IC50 [6]: 170 µM
inhibition [7]: inactive
inhibition [8]: inactive
inhibition [9]: inactive
inhibition [10]: inactive
Activity [11]: Non-toxic
Activity [12]: Non-toxic
inhibition [13]: inactive
inhibition [14]: inactive
inhibition [15]: inactive
inhibition [16]: inactive
Activity [17]: Non-toxic
inhibition [18]: inactive
Activity [19]: Non-toxic
IC50 [20]: > 250 µM
inhibition [21]: inactive
IC50 [22]: ≥ 250 µM
inhibition [23]: inactive
inhibition [24]: inactive
inhibition [25]: inactive
inhibition [26]: inactive

CCOP(=O)(OCC)[C@H]1C[C@H](C(=O)Nc2ccccc2[N+](=O)[O-])ON1C (mixture of isomers)
inhibition [1]: inactive
inhibition [2]: inactive
inhibition [3]: inactive
inhibition [4]: inactive
Activity [5]: Non-toxic
IC50 [6]: 168 µM
inhibition [7]: inactive
inhibition [8]: inactive
inhibition [9]: inactive
inhibition [10]: inactive
Activity [11]: Non-toxic
Activity [12]: Non-toxic
inhibition [13]: inactive
inhibition [14]: inactive
inhibition [15]: inactive
inhibition [16]: inactive
Activity [17]: Non-toxic
inhibition [18]: inactive
Activity [19]: Non-toxic
IC50 [20]: > 250 µM
inhibition [21]: inactive
IC50 [22]: ≥ 250 µM
inhibition [23]: inactive
inhibition [24]: inactive
inhibition [25]: inactive
inhibition [26]: inactive

CCOP(=O)(OCC)[C@H]1C[C@H](C(=O)Nc2ccc(C(C)=O)cc2)ON1C (mixture of isomers)
inhibition [1]: inactive
inhibition [2]: inactive
inhibition [3]: inactive
inhibition [4]: inactive
Activity [5]: Non-toxic
IC50 [6]: > 250 µM
inhibition [7]: inactive
inhibition [8]: inactive
inhibition [9]: inactive
inhibition [10]: inactive
Activity [11]: Non-toxic
Activity [12]: Non-toxic
inhibition [13]: inactive
inhibition [14]: inactive
inhibition [15]: inactive
inhibition [16]: inactive
Activity [17]: Non-toxic
inhibition [18]: inactive
Activity [19]: Non-toxic
IC50 [20]: > 250 µM
inhibition [21]: inactive
IC50 [22]: > 250 µM
inhibition [23]: inactive
inhibition [24]: inactive
inhibition [25]: inactive
inhibition [26]: inactive

CCOP(=O)(OCC)[C@H]1C[C@H](C(=O)Nc2ccc(F)cc2)ON1C (racemic)
inhibition [1]: inactive
inhibition [2]: inactive
inhibition [3]: inactive
inhibition [4]: inactive
Activity [5]: Non-toxic
inhibition [7]: inactive
inhibition [8]: inactive
inhibition [9]: inactive
inhibition [10]: inactive
Activity [11]: Non-toxic
Activity [12]: Non-toxic
inhibition [13]: inactive
inhibition [14]: inactive
inhibition [15]: inactive
inhibition [16]: inactive
Activity [17]: Non-toxic
inhibition [18]: inactive
Activity [19]: Non-toxic
inhibition [21]: inactive
inhibition [23]: inactive
inhibition [24]: inactive
inhibition [25]: inactive
inhibition [26]: inactive

CCOP(=O)(OCC)[C@@H]1C[C@H](C(=O)Nc2ccc([N+](=O)[O-])cc2)ON1C (racemic)
inhibition [1]: inactive
inhibition [2]: inactive
inhibition [3]: inactive
inhibition [4]: inactive
Activity [5]: Non-toxic
inhibition [7]: inactive
inhibition [8]: inactive
inhibition [9]: inactive
inhibition [10]: inactive
Activity [11]: Non-toxic
Activity [12]: Non-toxic
inhibition [13]: inactive
inhibition [14]: inactive
inhibition [15]: inactive
inhibition [16]: inactive
Activity [17]: Non-toxic
inhibition [18]: inactive
Activity [19]: Non-toxic
inhibition [21]: inactive
inhibition [23]: inactive
inhibition [24]: inactive
inhibition [25]: inactive
inhibition [26]: inactive

CCOP(=O)(OCC)[C@H]1C[C@H](C(=O)Nc2ccc(C)cc2)ON1C (relative stereo)
inhibition [1]: inactive
inhibition [2]: inactive
inhibition [3]: inactive
inhibition [4]: inactive
Activity [5]: Non-toxic
inhibition [7]: inactive
inhibition [8]: inactive
inhibition [9]: inactive
inhibition [10]: inactive
Activity [11]: Non-toxic
Activity [12]: Non-toxic
inhibition [13]: inactive
inhibition [14]: inactive
inhibition [15]: inactive
inhibition [16]: inactive
Activity [17]: Non-toxic
inhibition [18]: inactive
Activity [19]: Non-toxic
inhibition [21]: inactive
inhibition [23]: inactive
inhibition [24]: inactive
inhibition [25]: inactive
inhibition [26]: inactive
